# From ChEMBL document CHEMBL3797089, “Morusin Induces TRAIL Sensitization by Regulating EGFR and DR5 in Human Glioblastoma Cells” (J Nat Prod, 2016)
# pIC50: −log10 of the molar value. Activity calls are given as the source filed them. No cut-off for these calls is given here.
# Legend:
# [1] = Cytotoxicity against human U87MG cells assessed as reduction in cell viability after 24 hrs by MTT assay; assay type: functional, cell-based, U-87MG ATCC; conditions: U-87 MG
# Procedure, shortened: (§1)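 Seeded 3–5 × 10^3 cells/well, treated the next day with a range of morusin (DMSO stock) for 24 h, 37 °C, 5% CO2. Then fresh medium with 1 mg/mL MTT for 2 h at 37 °C, lysis buffer overnight at 37 °C, OD 570 nm. Mean ± SD from at least three independent experiments in triplicate.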
# [2] = Cytotoxicity against human U373MG cells assessed as reduction in cell viability after 24 hrs by MTT assay; assay type: functional, cell-based, U-373MG ATCC; conditions: U373 MG; procedure, shortened: as §1
# T98G [3] = assay: Cytotoxicity against human T98G cells assessed as reduction in cell viability measured up to 20 uM after 24 hrs by MTT assay in presence of TRAIL; assay type: functional
# Procedure, shortened: (§2)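 MTT viability. 3–5 × 10^3 cells/well, treated the next day with TRAIL 100 ng/mL plus increasing morusin concentrations for 24 h. 1 mg/mL MTT for 2 h at 37 °C, lysis overnight, OD 570 nm. Living-cell fractions were used for combination index analysis. Mean ± SD, at least three independent experiments.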
# [4] = Cytotoxicity against human U251MG cells assessed as reduction in cell viability measured up to 20 uM after 24 hrs by MTT assay in presence of TRAIL; assay type: functional, U-251; procedure, shortened: as §2
# U-87 MG [5] = assay: Induction of apoptosis in human U87MG cells assessed as increase in cleaved caspase 3 levels at 2.5 uM after 24 hrs by Western blot analysis in presence of TRAIL; assay type: functional, cell-based; conditions: U-87MG ATCC
# Procedure, shortened: (§3)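 U87MG and T98G given TRAIL 25 ng/mL plus morusin 2.5 μM together for 24 h; single-agent arms used TRAIL 50 ng/mL or morusin 5 μM. Lysates immunoblotted for cleaved caspase 3, 8, 9 and cleaved PARP, with β-actin as internal control.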
# T98G [6] = assay: Induction of apoptosis in human T98G cells assessed as increase in cleaved caspase 9 levels at 2.5 uM after 24 hrs by Western blot analysis in presence of TRAIL; assay type: functional, cell-based; procedure, shortened: as §3
# U-87 MG [7] = assay: Induction of apoptosis in human U87MG cells assessed as increase in cleaved PARP levels at 2.5 uM after 24 hrs by Western blot analysis in presence of TRAIL; assay type: functional, cell-based; conditions: U-87MG ATCC; procedure, shortened: as §3
# T98G [8] = assay: Induction of apoptosis in human T98G cells assessed as increase in cleaved PARP levels at 2.5 uM after 24 hrs by Western blot analysis in presence of TRAIL; assay type: functional, cell-based; procedure, shortened: as §3
# U373 MG [9] = assay: Induction of DR5 expression in human U373MG cells after 24 hrs by Western blot analysis; assay type: functional, cell-based; conditions: U-373MG ATCC
# Procedure, shortened: (§4)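 Cells exposed to a range of morusin concentrations for 24 h. Cell extracts immunoblotted for DR4, DR5, DcR1 and DcR2, with β-actin as internal control and HRP-conjugated secondary antibodies (1:5000).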
# [10] = Cytotoxicity against human LN18 cells assessed as reduction in cell viability after 24 hrs by MTT assay; assay type: functional, cell-based; conditions: LN-18, 24 h; procedure, shortened: as §1
# U-251 [11] = assay: Induction of DR4 expression in human U251MG cells at 25 uM after 24 hrs by FITC-conjugated flow cytometric analysis; assay type: functional, cell-based
# Procedure, shortened: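 Cells given 25 μM morusin for 24 h, then stained on ice for 30 min with 0.5 μg/mL FITC-conjugated anti-DR4, anti-DR5 or isotype IgG in FACS buffer. Surface expression read by flow cytometry.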
# [12] = Cytotoxicity against human U87MG cells transfected DR5 siRNA assessed as cell death after 24 hrs by MTT assay in presence of TRAIL; assay type: functional, U-87MG ATCC
# Procedure, shortened: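 U87MG cells were transiently transfected with scrambled control or DR5 siRNA by lipofection. At 48 h after transfection they were cotreated with TRAIL at 50 ng/mL and test compound at 20 μM for 24 h. Viability was read by MTT: 1 mg/mL for 2 h at 37 °C, lysis overnight, OD at 570 nm. Data are mean ± SD from ≥3 independent experiments.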
# [13] = Reduction of XIAP expression in human U87MG cells after 24 hrs by Western blot analysis; assay type: functional, cell-based; conditions: U-87MG ATCC
# Procedure, shortened: (§5)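 U87MG (MEM) and U373MG (RPMI) cells were given graded morusin concentrations for 24 h. Whole-cell extracts were immunoblotted for anti-apoptotic proteins, with β-actin as loading control.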
# [14] = Reduction of survivin expression in human U87MG cells after 24 hrs by Western blot analysis; assay type: functional, cell-based; conditions: U-87MG ATCC; procedure, shortened: as §5
# [15] = Reduction of XIAP mRNA expression in human U87MG cells after 24 hrs by RT-qPCR analysis; assay type: functional, cell-based; conditions: U-87MG ATCC
# Procedure, shortened: (§6)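 U87MG cells were treated with graded morusin for 24 h. Total RNA was extracted with TRI Reagent, and 1 μg was reverse transcribed. XIAP and survivin mRNA were quantified by RT-qPCR, normalized to GAPDH. Results are mean ± SD from at least three independent experiments; unpaired t-test.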
# [16] = Reduction of survivin mRNA expression in human U87MG cells after 24 hrs by RT-qPCR analysis; assay type: functional, cell-based; conditions: U-87MG ATCC; procedure, shortened: as §6
# [17] = Reduction of EGFR expression in human U373MG cells at 25 uM after 24 hrs by Western blot analysis; assay type: functional, cell-based; conditions: U-373MG ATCC
# Procedure, shortened: (§7)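 LN18, U87MG, T98G, U251MG and U373MG glioblastoma cells were exposed to morusin for 24 h. Cells were maintained in DMEM, MEM or RPMI with 10% FBS at 37 °C and 5% CO2. Whole-cell lysates were Western blotted for receptor proteins, with β-actin as internal control.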
# [18] = Reduction of EGFR expression in human U251MG cells at 25 uM after 24 hrs by Western blot analysis; assay type: functional, cell-based; conditions: U-251; procedure, shortened: as §7
# [19] = biological target: Epidermal growth factor receptor (Homo sapiens) (UniProt P00533); assay: Inhibition of EGFR phosphorylation in human U87MG cells measured up to 25 uM after 24 hrs by Western blot analysis; assay type: cell-based; conditions: U-87MG ATCC
# Chain of Epidermal growth factor receptor (Homo sapiens) (P00533 whole entry): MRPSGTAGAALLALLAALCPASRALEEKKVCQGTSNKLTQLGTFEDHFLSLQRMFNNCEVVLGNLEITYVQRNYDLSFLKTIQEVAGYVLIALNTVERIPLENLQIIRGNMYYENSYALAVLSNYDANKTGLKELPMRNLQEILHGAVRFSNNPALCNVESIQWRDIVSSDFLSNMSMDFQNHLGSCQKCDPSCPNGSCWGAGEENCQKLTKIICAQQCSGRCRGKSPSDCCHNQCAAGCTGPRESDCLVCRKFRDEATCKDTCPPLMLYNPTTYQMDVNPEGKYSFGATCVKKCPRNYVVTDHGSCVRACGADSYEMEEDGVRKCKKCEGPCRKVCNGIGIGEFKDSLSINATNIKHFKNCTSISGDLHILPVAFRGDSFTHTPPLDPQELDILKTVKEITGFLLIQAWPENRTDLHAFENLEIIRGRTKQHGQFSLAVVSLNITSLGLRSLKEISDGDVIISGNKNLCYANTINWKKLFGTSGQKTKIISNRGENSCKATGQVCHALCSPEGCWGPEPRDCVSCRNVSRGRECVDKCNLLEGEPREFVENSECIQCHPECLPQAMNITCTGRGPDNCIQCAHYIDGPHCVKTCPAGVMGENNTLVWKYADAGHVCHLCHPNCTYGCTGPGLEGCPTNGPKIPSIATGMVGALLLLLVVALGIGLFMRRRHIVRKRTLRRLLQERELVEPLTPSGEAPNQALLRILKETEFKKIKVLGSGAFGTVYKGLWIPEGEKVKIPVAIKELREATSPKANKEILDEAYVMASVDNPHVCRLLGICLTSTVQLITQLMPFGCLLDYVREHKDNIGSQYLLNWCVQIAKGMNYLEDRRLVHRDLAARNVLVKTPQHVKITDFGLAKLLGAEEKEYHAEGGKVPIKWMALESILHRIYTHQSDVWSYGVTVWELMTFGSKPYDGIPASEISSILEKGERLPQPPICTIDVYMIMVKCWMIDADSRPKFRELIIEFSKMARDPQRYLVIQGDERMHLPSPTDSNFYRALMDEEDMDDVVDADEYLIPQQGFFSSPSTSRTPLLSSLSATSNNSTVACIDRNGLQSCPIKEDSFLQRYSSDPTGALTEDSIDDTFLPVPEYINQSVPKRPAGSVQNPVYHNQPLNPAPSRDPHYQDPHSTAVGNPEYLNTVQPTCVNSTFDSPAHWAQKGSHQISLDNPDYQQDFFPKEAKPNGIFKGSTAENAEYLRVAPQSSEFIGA
# Procedure, shortened: (§8)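 Cells grown in MEM (U87MG) or RPMI (U373MG) with 10% FBS, 5% CO2, 37 °C. Treated for 24 h with the indicated concentrations of morusin (DMSO stock). Whole-cell lysates immunoblotted for phosphorylated and total proteins, with β-actin as internal control.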
# [20] = biological target: Signal transducer and activator of transcription 3 (Homo sapiens) (UniProt P40763); assay: Inhibition of STAT3 phosphorylation in human U87MG cells measured up to 25 uM after 24 hrs by Western blot analysis; assay type: cell-based; conditions: U-87MG ATCC; procedure, shortened: as §8
# Chain of Signal transducer and activator of transcription 3 (Homo sapiens) (P40763 whole entry): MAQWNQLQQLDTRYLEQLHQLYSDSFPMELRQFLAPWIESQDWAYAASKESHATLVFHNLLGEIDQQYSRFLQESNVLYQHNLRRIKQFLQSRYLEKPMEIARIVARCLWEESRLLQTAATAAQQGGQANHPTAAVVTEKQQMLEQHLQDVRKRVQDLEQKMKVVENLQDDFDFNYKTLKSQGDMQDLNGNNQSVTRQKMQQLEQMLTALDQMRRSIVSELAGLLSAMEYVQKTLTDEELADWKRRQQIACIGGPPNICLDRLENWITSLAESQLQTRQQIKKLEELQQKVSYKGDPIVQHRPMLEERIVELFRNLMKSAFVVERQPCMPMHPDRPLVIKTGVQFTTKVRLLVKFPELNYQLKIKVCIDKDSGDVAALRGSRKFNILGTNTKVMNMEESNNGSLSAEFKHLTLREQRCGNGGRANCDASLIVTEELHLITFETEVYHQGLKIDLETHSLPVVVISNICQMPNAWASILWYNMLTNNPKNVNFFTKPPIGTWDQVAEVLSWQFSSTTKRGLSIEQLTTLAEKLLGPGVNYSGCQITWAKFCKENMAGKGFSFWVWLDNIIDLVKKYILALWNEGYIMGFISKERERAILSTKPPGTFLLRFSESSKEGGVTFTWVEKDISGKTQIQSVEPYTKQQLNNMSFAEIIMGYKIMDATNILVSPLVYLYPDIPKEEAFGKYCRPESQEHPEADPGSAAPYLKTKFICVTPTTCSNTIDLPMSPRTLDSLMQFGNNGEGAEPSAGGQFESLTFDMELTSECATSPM
# U373 MG [21] = assay: Effect on DcR2 expression in human U373MG cells upto 25 uM after 24 hrs by Western blot analysis; assay type: functional, cell-based; conditions: U-373MG ATCC; procedure, shortened: as §4
# U-251 [22] = assay: Effect on DcR1 expression in human U251MG cells upto 25 uM after 24 hrs by Western blot analysis; assay type: functional, cell-based; procedure, shortened: as §4
# U-87 MG [23] = assay: Effect on DcR1 expression in human U87MG cells upto 25 uM after 24 hrs by Western blot analysis; assay type: functional, cell-based; conditions: U-87MG ATCC; procedure, shortened: as §4
# U373 MG [24] = assay: Effect on DcR1 expression in human U373MG cells upto 25 uM after 24 hrs by Western blot analysis; assay type: functional, cell-based; conditions: U-373MG ATCC; procedure, shortened: as §4
# LN-18 = assay: Effect on DR4 expression in human LN18 cells upto 25 uM after 24 hrs by Western blot analysis; assay type: functional, cell-based; procedure, shortened: as §4
# U-87 MG [25] = assay: Effect on DR4 expression in human U87MG cells upto 25 uM after 24 hrs by Western blot analysis; assay type: functional, cell-based; conditions: U-87MG ATCC; procedure, shortened: as §4
# [26] = Reduction of survivin expression in human U373MG cells at 25 uM by Western blot analysis; assay type: functional, cell-based; conditions: U-373MG ATCC, TDE = time-dependent effect
# Procedure, shortened: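 Time course: U87MG and U373MG cells were exposed to 25 μM morusin for the indicated times. Whole-cell extracts were Western blotted, with β-actin as internal control.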
smiles,measurement,setting,value
CC(C)=CCc1c(-c2ccc(O)cc2O)oc2c3c(cc(O)c2c1=O)OC(C)(C)C=C3 [MORUSIN],pIC50,[1],4.62
same,pIC50,[2],4.62
same,CI,T98G [3],<0.8
same,CI,[4],<0.8
same,Activity,U-87 MG [5],Active
same,Activity,T98G [6],Active
same,Activity,U-87 MG [7],Active
same,Activity,T98G [8],Active
same,Activity,U373 MG [9],Dose-dependent effect
same,pIC50,[10],4.62
same,Activity,U-251 [11],inactive
same,Activity,[12],10%
same,inhibition,[13],Dose-dependent effect
same,inhibition,[14],Dose-dependent effect
same,Activity,[15],Dose-dependent effect
same,Activity,[16],Dose-dependent effect
same,Activity,[17],Active
same,Activity,[18],Active
same,inhibition,[19],Active
same,inhibition,[20],Active
same,Activity,U373 MG [21],inactive
same,Activity,U-251 [22],inactive
same,Activity,U-87 MG [23],inactive
same,Activity,U373 MG [24],inactive
same,Activity,LN-18,inactive
same,Activity,U-87 MG [25],inactive
same,inhibition,[26],tde
